# Bioassay records deposited in PubChem BioAssay by several laboratories.
# Rows were chosen to be rich in hits. Some 4.3% of all compounds tested hit in one or more screens of this group.
# RBBP9 inhibitor: blocks human serine hydrolase RBBP9; 220,000 tested, 0.2% active; inhibition, % at 7.94 µM; O75884; recombinant RBBP9, FP-Rh probe fluorescence polarization;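 active = inhibition above the campaign mean of all tested compounds plus 3 SD, cut at about 14% in these data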;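 note: plate controls were DMSO wells with RBBP9 for no effect and wells lacking RBBP9 protein for full effect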
#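 System: RBBP9 protein / Quantity: 2.5 µM RBBP9 dispensing solution, before mixing / Also added: Serine-hydrolase probe FP-Rh, 375 nM pre-mixing / Dosing: 7.94 µM single dose, 0.794% DMSO / Timing: enzyme-compound preincubation 30 min, then probe labeling 45 min, 25 °C / Signal: FP readout at 525/598 nm / Controls: DMSO-treated enzyme wells and wells lacking RBBP9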
# UBC13 inh: human UBC13 polyubiquitination inhibition | P61088 | UBC13 polyubiquitin chain formation, TR-FRET | inhibition, % at 20 µM | 330,000 tested, 0.47% active | AID 485273; in the data active = inhibition above about 45%, passing the limit was not always enough; inconclusive = no clear call, values can overlap the other calls
# ALR H2O2 inh: human ALR oxidase inhibition via reduced H2O2. purified ALR, DTT oxidation, H2O2 HRP-luminol luminescence. inhibition, % (concentration not given with the values). 290,000 tested, 3.8% active. AID 485317;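 active = mean replicate inhibition above about 79%, with every replicate also reaching it, limit read from the data; inconclusive = only one of the two criteria met; inactive = mean below limit and not every replicate reaching it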
# PREPL inh: inhibits the human prolyl oligopeptidase-like enzyme | Q4J6C6 | 320,000 tested, 0.68% active | recombinant PREPL, fluorescence polarization activity-based probe | inhibition, % at 5.96 µM; in the data active = inhibition above about 43%;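 note: 0% = enzyme with DMSO and 100% = wells lacking enzyme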
# UBC9 SUMO inh: inhibitors of human SUMOylation (UBC9); P63279; HTRF SUMOylation assay, SAE1/SAE2 + UBC9, in vitro; inhibition, % at 35 µM; 290,000 tested, 0.36% active; AID 2006; in the data active = inhibition above about 50%, passing the limit was not always enough; inconclusive = no clear call, values can overlap the other calls
# Rin1-Abl PPI inh: human Rin1-Abl interaction inhibition | TR-FRET Rin1/Abl binding, biochemical | inhibition, % at 7.35 µM | 360,000 tested, 0.4% active | AID 588664; in the data active = inhibition above about 5%, passing the limit was not always enough
# Target sequence (P00519 whole entry, looked up): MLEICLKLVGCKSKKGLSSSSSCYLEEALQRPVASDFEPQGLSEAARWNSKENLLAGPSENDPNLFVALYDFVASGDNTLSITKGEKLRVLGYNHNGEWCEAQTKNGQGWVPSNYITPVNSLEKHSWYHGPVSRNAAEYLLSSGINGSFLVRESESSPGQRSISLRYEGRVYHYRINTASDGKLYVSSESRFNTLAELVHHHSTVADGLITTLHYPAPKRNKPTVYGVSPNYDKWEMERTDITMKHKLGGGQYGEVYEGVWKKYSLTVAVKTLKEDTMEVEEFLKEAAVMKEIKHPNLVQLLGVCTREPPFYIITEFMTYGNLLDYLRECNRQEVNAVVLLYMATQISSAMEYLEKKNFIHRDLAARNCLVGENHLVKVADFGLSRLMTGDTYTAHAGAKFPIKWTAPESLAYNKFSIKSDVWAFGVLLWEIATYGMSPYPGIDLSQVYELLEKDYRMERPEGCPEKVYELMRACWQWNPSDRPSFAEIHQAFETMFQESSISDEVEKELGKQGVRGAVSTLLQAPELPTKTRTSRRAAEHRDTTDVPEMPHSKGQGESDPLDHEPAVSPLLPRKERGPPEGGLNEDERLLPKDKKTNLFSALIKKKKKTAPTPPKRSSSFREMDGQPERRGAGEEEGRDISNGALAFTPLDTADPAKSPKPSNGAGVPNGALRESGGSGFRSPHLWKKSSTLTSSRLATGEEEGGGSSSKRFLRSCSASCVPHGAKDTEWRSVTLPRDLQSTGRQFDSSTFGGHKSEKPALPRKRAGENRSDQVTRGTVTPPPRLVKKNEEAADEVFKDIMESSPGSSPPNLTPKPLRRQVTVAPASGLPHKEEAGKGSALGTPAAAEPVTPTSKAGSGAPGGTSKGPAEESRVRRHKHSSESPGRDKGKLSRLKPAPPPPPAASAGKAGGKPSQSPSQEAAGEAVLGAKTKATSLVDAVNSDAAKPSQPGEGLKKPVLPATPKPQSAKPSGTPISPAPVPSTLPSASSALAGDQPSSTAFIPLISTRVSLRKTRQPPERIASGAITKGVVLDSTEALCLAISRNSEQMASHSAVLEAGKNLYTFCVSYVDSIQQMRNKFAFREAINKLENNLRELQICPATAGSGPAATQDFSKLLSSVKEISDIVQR
# Target sequence (Q13671 whole entry, looked up): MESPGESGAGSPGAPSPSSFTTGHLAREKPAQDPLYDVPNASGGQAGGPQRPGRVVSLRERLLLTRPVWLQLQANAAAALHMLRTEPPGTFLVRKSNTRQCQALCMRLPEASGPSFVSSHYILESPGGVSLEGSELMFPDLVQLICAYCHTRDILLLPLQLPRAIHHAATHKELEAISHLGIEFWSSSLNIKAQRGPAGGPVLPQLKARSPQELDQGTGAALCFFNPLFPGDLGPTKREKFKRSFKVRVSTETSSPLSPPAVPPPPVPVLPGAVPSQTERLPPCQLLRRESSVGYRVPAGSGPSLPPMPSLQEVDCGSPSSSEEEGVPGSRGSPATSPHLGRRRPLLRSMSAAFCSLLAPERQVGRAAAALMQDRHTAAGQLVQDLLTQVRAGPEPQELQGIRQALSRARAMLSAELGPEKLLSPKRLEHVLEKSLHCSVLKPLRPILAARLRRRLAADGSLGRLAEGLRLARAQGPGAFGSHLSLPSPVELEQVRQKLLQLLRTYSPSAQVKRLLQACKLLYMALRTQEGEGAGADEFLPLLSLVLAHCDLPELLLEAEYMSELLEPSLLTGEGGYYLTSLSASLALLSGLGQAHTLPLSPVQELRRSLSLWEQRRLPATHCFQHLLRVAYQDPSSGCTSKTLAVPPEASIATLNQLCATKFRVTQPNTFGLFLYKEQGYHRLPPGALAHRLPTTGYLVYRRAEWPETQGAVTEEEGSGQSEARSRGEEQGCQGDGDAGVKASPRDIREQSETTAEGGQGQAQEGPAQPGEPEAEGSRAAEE
# Numbers without * were called inactive; ? = inconclusive; . = not tested or not shown.
SMILES,RBBP9 inhibitor,UBC13 inh,ALR H2O2 inh,PREPL inh,UBC9 SUMO inh,Rin1-Abl PPI inh
Cc1ccc(-c2nc(CS(=O)CC(=O)NCCC(C)C)c(C)o2)cc1 (centres undefined),-4,12,98*,2,20,-2
CCn1c(-c2c[nH]c3ccccc23)n[nH]c1=S,-7,0,55,-1,-2,0
COc1ccccc1NCCC(=O)OCC(=O)Nc1cc([N+](=O)[O-])ccc1F,.,19,93*,17,.,4
O=[N+]([O-])c1ccc(Nc2nc(N/N=C/c3cccc(F)c3)nc(N3CCCC3)n2)cc1,7,-24,-1,47*,8,-2
COC(=O)c1cc(NC(=O)CC2SCCNC2=O)cc(C(=O)OC)c1 (centres undefined),-6,-2,-3,-5,-6,-1
COc1ccc(C2(C)NC(=O)N(CC(=O)Nc3ccc4[nH]c(=O)[nH]c4c3)C2=O)cc1 (centres undefined),.,0,-129,17,.,-2
Cc1cc(OC(C)C(=O)NCCCN2CCOCC2)c2c(C)c(C)c(=O)oc2c1 (centres undefined),.,10,-2,-3,13,-3
O=C(Nc1nc(-c2cc3ccccc3oc2=O)cs1)c1ccco1,-8,14,32,0,31,0
N#C/C(=C\c1cccc([N+](=O)[O-])c1)C(=O)Nc1cccnc1,-10,14,97*,-5,9,2
COc1ccc(Cn2c(-c3ccc(Br)cc3)c[n+]3ccccc23)cc1,-3,8,-19,-2,10,4
Cc1cc(C)n(CCc2nc(-c3cccs3)cs2)n1,-3,-3,-9,-2,22,2
CCN(CC)C(=O)c1[nH]cnc1C(=O)N[C@H](C)c1ccccc1,.,-1,-5,19,.,2
Cc1cc2nc(NC(=O)C3(C)CCCN(C(C)C)C3)[nH]c2cc1C (centres undefined),.,.,.,.,.,-3
COc1ccc(Cc2c(O)nc(SCC(=O)c3ccc(OC)cc3)[nH]c2=O)cc1,0,4,98*,-6,3,-2
Cc1[nH]c2ccc(-c3n[nH]c(=S)n3C)cc2c1C,1,8,98*,2,16,-1
CC(=O)Nc1cccc(NC(=O)CSc2nccn2Cc2ccco2)c1,.,-1,99*,2,16,1
O=C1[C@@H]2Cc3c([nH]c4ccccc34)C(c3ccc(Cl)cc3)N2C(=O)CN1CCO (some centres undefined),.,11,99*,-4,1,3
COC(=O)c1c(C)[nH]c(O)c1C=Nc1ccc(Oc2ccccc2)cc1,-3,-10,49,0,11,1
CC(C)C(C(=O)NCC1CCCO1)N(CC1CCCO1)C(=O)CNS(=O)(=O)c1ccccc1 (centres undefined),.,-3,5,4,10,1
COc1ccc2cc(C3=CCCCC3)ncc2c1,.,4,-23,1,.,-2
C[C@]12CC[C@@H]3c4ccc(OC(=O)c5ccccc5)cc4CC[C@H]3[C@@H]1CC[C@@H]2O,0,14,-14,12,22,-1
COCCSc1nc(N)c2c3c(sc2n1)CN(C)CC3,2,0,-30,13,25,-1
O=C(NC1CCCCCC1)c1ccc(=O)n(Cc2ccccc2)n1,-9,-1,0,15,15,0
C=Cc1ccc(CC2(C)C(=O)Nc3ccc(-c4cccnc4)cc32)cc1 (centres undefined),.,.,.,.,.,-5
CCOc1ccc(Cl)cc1Nc1nc(NCCO)nc(N2CCCC2)n1,.,37,0,-3,.,2
SMILES,RBBP9 inhibitor,UBC13 inh,ALR H2O2 inh,PREPL inh,UBC9 SUMO inh,Rin1-Abl PPI inh
O=C(O)C1CCN(C(=O)COc2ccc(Br)cc2)CC1,-2,1,-1,9,1,0
O=C(c1ccccc1)N1CCN=C1SCc1ccc([N+](=O)[O-])cc1,-5,5,99*,13,0,-3
CCCCN(C)S(=O)(=O)c1ccc(C(=O)Nc2nnc(C3=COCCO3)o2)cc1,-9,-13,91*,1,9,5
COc1cc2c(cc1OC)[C@@H](Cc1ccc(OCCC#N)cc1)N(C)CC2,.,4,3,6,15,0
Cc1c(NC(=O)CSc2nc(N)cc(N)n2)c(=O)n(-c2ccccc2)n1C,.,?,0,3,.,-2
CCn1c(=O)n(CC)c2cc(N)ccc21,0,-5,98*,15,16,-2
CCCCCCSc1ccc([C@@H]2[C@@H]3C(=O)N(CC)C(=O)[C@@H]3[C@]3(C(=O)OC)CCCCN23)cc1,.,9,-10,21,.,3
Cc1ccc(NC2CCCN(C(=O)c3ccccc3-c3ncc[nH]3)C2)cc1C (centres undefined),.,0,99*,29,3,-1
Cc1ccc(CNC(=O)c2cc3c(-c4ccc(Cl)cc4)nn(C)c3s2)o1,-42,2,80*,-6,4,-1
C=CCOc1ccc(/C=C/C(=O)OCC(=O)N2CCC(c3ccccc3)=N2)cc1,.,12,.,12,.,-1
COc1ccc(Nc2nc(N)nc(CN3CCN(c4ccc(F)cc4)CC3)n2)cc1,-4,1,99*,15,0,-6
COc1ccccc1NS(=O)(=O)c1ccc2[nH]c(=O)[nH]c2c1,.,-7,-8,17,10,-2
COc1cc(N)c(Cc2nccc3cc(OC)c(OC)cc23)cc1OC,-5,-6,88*,13,17,-2
Cc1ccc(C(=O)OCC(=O)NCc2cccc(Cl)c2)cc1S(=O)(=O)N1CCCCC1,.,-12,.,.,.,-1
O=C1c2ccc(-c3ccc(F)cc3OCc3ccccc3)cc2S(=O)(=O)c2cccc(C(=O)N3CCN(c4ncc(Br)cn4)CC3)c21,.,-45,0,18,.,2
CN(C)c1ccc(NC(=O)c2sc(SCC(=O)Nc3ccc(Br)cc3)nc2N)cc1,-1,-10,3,1,55*,-3
COc1ccc(N2CCN(C(=O)[C@H](Cc3c[nH]c4ccccc34)NC(C)=O)CC2)cc1,2,-4,98*,9,16,3
CCn1c(=O)cc(SCC(=O)NCc2ccc(C)o2)c2ccccc21,-4,-3,98*,-5,-6,-21
Cc1ccc(Cl)cc1NC(=O)CSC(N)=O,-5,40,98*,-2,38,-1
COc1cccc(-n2nnnc2S(C)(=O)=O)c1,0,-20,99*,0,13,0
O=S(=O)(NCCN1CCCC1)c1cccc2cccnc12,1,3,37,11,12,2
CN1OC[C@@H]2CN(C(=O)CCc3ccccc3)[C@H](c3cccc(-c4ccccc4)c3)C[C@@H]21,.,.,.,.,.,2
O=C(NC(=S)N(Cc1ccccc1)c1ccccn1)C1CCCCC1,3,18,99*,-5,11,-1
NC(=O)c1ccc(Cn2c(C(=O)c3ccc(Cl)cc3)c3ccccc3[n+]2[O-])cc1,.,0,-62,11,.,3
O=C1CCC(=O)N1CNc1ccc(Oc2ccccc2)cc1,4,-3,98*,5,0,1
O=C1OC(c2ccccc2)=CC1=Cc1ccccc1O,.,.,.,.,.,1
CC1CCN(C(=O)c2cc(Cl)ccc2NC(=O)c2ccco2)CC1,.,-2,-1,6,13,3
O=C(NNC(=S)NC(=O)c1ccccc1Cl)c1cccc([N+](=O)[O-])c1,.,-16,97*,-2,-88,0
O=C(NC(=S)NNC(=O)c1ccccc1O)c1ccc([N+](=O)[O-])cc1,.,-3,4,12,-12,1
